Columns and labels:
[1] = folding enthalpy; higher = less favourable; fluorescence melt of hairpins on a sequencing array, two-state fit; settings: sodium 0.088 M
Procedure, shortened: (§1)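 To match UV melts, fitted temperatures were raised by 9.35 °C. These fits were bootstrapped two-state models that gave melting temperature and folding enthalpy, combined by inverse variance over four replicates. The input was normalised Cy3 fluorescence of library hairpins with annealed Cy3 and quencher oligos on a sequenced MiSeq flow cell, imaged in 50 mM Na-HEPES pH 8.0, 25 mM NaCl in 2.5 °C steps up to 60 °C.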

[2] = melting temperature; fluorescence melt of hairpins on a sequencing array, two-state fit, raised by 9.35 °C to match UV melts; settings: sodium 0.088 M
Procedure, shortened: as §1

| Sequence | folding enthalpy [1] [kcal/mol] | Tm [2] [°C] |
| --- | --- | --- |
| GATTGTGAAAACAATC ((((((....)))))) | -35.9 | 51.4 |
| GATTGTGGAAACACAACC (.(((((....))))).) | -16.9 | 35.9 |
| GATTGTGGAAACACAATC (((((((....))))))) | -43.6 | 56.8 |
| GATTTCACGAAAGTGATC (((..(((....)))))) | -9.78 | 23.4 |
| GATTTCGAAAGAAATC ((((((....)))))) | -38.2 | 55 |
| GATTTGACGAAAGTCATC (((..(((....)))))) | -8.24 | 27.3 |
| GATTTGCGAAAGCAGATC (((.(((....))).))) | -32 | 50 |
| GATTTGGGAAACCAAGTC ((.((((....)))).)) | -28.7 | 38.8 |
| GATTTTGGAAACAGAATC ((((.((....)).)))) | -24.7 | 32.1 |
| GATTTTGGAAACGAAATC (((((.(....).))))) | -34.9 | 39.6 |
| GCAAAAGAAATTTTGC ((((((....)))))) | -25.9 | 46.3 |
| GCAAACACGAAAGTGTGC (((..(((....)))))) | -15.4 | 48.6 |
| GCAAACCGAAAGGTATGC (((.(((....))).))) | -37.5 | 53.4 |
| GCAAACGAAAGTTATGC ((((((....))).))) | -24.3 | 38.4 |
| GCAAACGAAAGTTCGTGC ((((((....)))..))) | -17.3 | 35.6 |
| GCAAACGAAAGTTGATGC ((((((....)))..))) | -15.2 | 35.9 |
| GCAAACGGAAACGTTTAC (.(((((....))))).) | -18.7 | 38.4 |
| GCAAACTCGAAAGAGTGC (((..(((....)))))) | -18 | 43.8 |
| GCAAAGCCGAAAGGCTGC (((..(((....)))))) | -14.2 | 54 |
| GCAAAGCGAAAGCCCTGC (((..((....))..))) | -10.3 | 28.5 |
| GCAAAGCGAAAGCTATGC (((.(((....))).))) | -33.5 | 52 |
| GCAAAGGGAAACCTCTGC (((.(((....))).))) | -19.1 | 33.8 |
| GCAAAGGGAAACCTTCGC ((.((((....)))).)) | -26.8 | 39.2 |

| Sequence | folding enthalpy [1] [kcal/mol] | Tm [2] [°C] |
| --- | --- | --- |
| GCAAAGGGAAACCTTTAC (.(((((....))))).) | -15.8 | 28 |
| GCAAAGGGAAACCTTTGC (((((((....))))))) | -45.1 | 64.1 |
| GCAAATCCGAAAGGATGC (((..(((....)))))) | -17.5 | 47.8 |
| GCAAATGCGAAAGCATGC (((..(((....)))))) | -15 | 51.4 |
| GCAAATGGAAACATCTGC (((.(((....))).))) | -20.3 | 33 |
| GCAAATTCGAAAGAATGC (((..(((....)))))) | -18.4 | 35.8 |
| GCAACAGGAAACTGCTGC (((.(((....))).))) | -30.2 | 44.6 |
| GCAACATCGAAAGATTGC (((..(((....)))))) | -19.8 | 34.2 |
| GCAACCCGAAAGGGATGC (((.(((....))).))) | -32.9 | 63.5 |
| GCAACCCGAAAGGGCTGC (((.(((....))).))) | -44.6 | 60.6 |
| GCAACCCGAAAGGGTGC (((.(((....)))))) | -19.1 | 64.1 |
| GCAACCGAAAGGTCTTGC ((((((....)))..))) | -16.5 | 35.7 |
| GCAACCGAAAGGTGCTGC ((((((....)))..))) | -23.5 | 57.1 |
| GCAACCGAAAGGTTATGC ((((((....)))..))) | -12.3 | 44.1 |
| GCAACCGAAAGGTTTGC ((((((....))).))) | -23.6 | 55.7 |
| GCAACCGAAAGGTTTTGC ((((((....)))..))) | -14.4 | 39.9 |
| GCAACGCGAAAGCACTGC (((..((....))..))) | -11.4 | 41.4 |
| GCAACGCGAAAGCCCTGC (((..((....))..))) | -7.63 | 23.8 |
| GCAACGCGAAAGCGAGGC ((..(((....)))..)) | -13.5 | 59.9 |
| GCAACGGGAAACCGTCGC ((.((((....)))).)) | -28.3 | 49.4 |
| GCAACGGGAAACCGTTAC (.(((((....))))).) | -13.3 | 38.6 |
| GCAACTACGAAAGTATGC (((..(((....)))))) | -16.5 | 32.1 |
| GCAACTGGAAACAGCTGC (((.(((....))).))) | -35.8 | 46.2 |

— the array DNA melting data of Ke et al. (doi:10.1101/2024.01.08.574731)
